Experimental findings from ChEMBL document CHEMBL2150983, “Dual Inhibitor of MurD and MurE Ligases from Escherichia coli and Staphylococcus aureus” (ACS Med Chem Lett, 2012) are described below.

One data set concerns Pseudomonas aeruginosa. In words: Antimicrobial activity against Pseudomonas aeruginosa ATCC 27853 after 18 to 24 hrs by macrodilution method. It counts as functional.
Data set [1] in a line: Inhibition of Escherichia coli MurD after 30 mins by HPLC analysis. A digest of the protocol:
(§1)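 Radioactivity-based ligase assay on E. coli or S. aureus MurD or MurE, run with Tween-20 detergent present to prevent nonspecific inhibition by compound aggregates; IC50 values reported.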

The test system of data set [2] is Staphylococcus aureus. The data set is described as follows: Inhibition of Staphylococcus aureus MurE at 200 uM after 30 mins by HPLC analysis. A digest of the protocol:
(§2)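 Radioactivity-based ligase assay with Tween-20 detergent present to prevent aggregate-driven inhibition; residual enzyme activity measured with compound at a single fixed concentration of 200 μM or 500 μM.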

The subject of data set [3] is Escherichia coli. In words: Antimicrobial activity against Escherichia coli ATCC 25922 after 18 to 24 hrs by macrodilution method. It counts as functional.
A short description of data set [4]: Inhibition of Staphylococcus aureus MurE after 30 mins by HPLC analysis. A digest of the protocol:
as §1

A short description of data set [5]: Inhibition of Staphylococcus aureus MurD after 30 mins by HPLC analysis. A digest of the protocol:
as §1

Data set [6] can be described thus: Inhibition of Escherichia coli MurE after 30 mins by HPLC analysis. A digest of the protocol:
as §1

Data set [7] relates to Escherichia coli. In words: Inhibition of Escherichia coli MurE assessed as residual activity at 200 uM after 30 mins by HPLC analysis. The procedure, abridged: as §2
The subject of data set [8] is Staphylococcus aureus. The data set is described as follows: Antimicrobial activity against methicillin-resistant Staphylococcus aureus ATCC 43300 after 18 to 24 hrs by macrodilution method. It counts as functional.
A further data set deals with Enterococcus faecalis. In words: Antimicrobial activity against Enterococcus faecalis ATCC 29212 after 18 to 24 hrs by macrodilution method. It counts as functional.
Data set [9] relates to Staphylococcus aureus. The data set is described as follows: Antimicrobial activity against Staphylococcus aureus ATCC 29213 after 18 to 24 hrs by macrodilution method. The data set is classed as functional.
The next data set relates to HepG2. In words: Cytotoxicity against human HepG2 cells up to 200 uM after 24 hrs by MTT assay. The data set is classed as cell-based. Conditions: hepg2, 24 h. For orientation: Tetrazolium assays rely on reduction of a dye to a coloured formazan, in cell work by metabolically active cells.
For data set [10], the system named is Escherichia coli. The data set is described as follows: Inhibition of Escherichia coli MurE assessed as residual activity at 500 uM after 30 mins by HPLC analysis. The procedure, abridged:
as §2

In data set [11] the test system is Staphylococcus aureus. In words: Inhibition of Staphylococcus aureus MurE assessed as residual activity at 500 uM after 30 mins by HPLC analysis.

Each structure is given as a SMILES string. ≈ marks a conversion by molar mass, not a printed value. Calls of active or inactive are those of the source. The rule behind the calls is not given here.

By MIC is commonly meant the least concentration at which growth counts as inhibited. Higher therefore signals a need for much substance. What is called IC50 is the midpoint of a concentration-inhibition curve. As for `O=C(O)CC[C@@H](NC(=O)c1cccc(NCc2ccc(/C=C3\SC(=O)NC3=O)cc2)c1)C(=O)O`, the MIC in the data set with Pseudomonas aeruginosa, against Escherichia coli [3], in the data set with Staphylococcus aureus [8], against Enterococcus faecalis and against Staphylococcus aureus [9] was over 128 µg/mL in each case. In addition, the IC50 in data set [1] was 36 µM; in data set [4], over 200 µM; in data set [5] it was 100 µM; in data set [6], 200 µM. Further, the inhibition entry in the data set on Staphylococcus aureus [2] is “inactive”. The Activity in the data set on Escherichia coli [7] turned out to be 51%.

As for `O=C(O)CC[C@@H](NC(=O)c1cccc(NCc2ccc(/C=C3\SC(=S)NC3=O)cc2)c1)C(=O)O`, the Activity entry with HepG2 was “Non-toxic”. The MIC against Pseudomonas aeruginosa is over 128 µg/mL; in the data set on Escherichia coli [3] it was over 128 µg/mL; against Staphylococcus aureus [8], 8 µg/mL (≈ 16 µM); against Enterococcus faecalis, 64 µg/mL (≈ 128 µM); against Staphylococcus aureus [9], 8 µg/mL (≈ 16 µM). In addition, the IC50 in [1] worked out at 8.2 µM; in data set [4] it was 17 µM; in data set [5] it was 6.4 µM; in data set [6], 180 µM.

As to `O=C(O)CC[C@@H](NC(=O)c1cccc(CNc2ccc(/C=C3\SC(=O)NC3=O)cc2)c1)C(=O)O`, the Activity with Escherichia coli [10] and in the data set on Staphylococcus aureus [11] was 64% in each case. The molecule also had an IC50 in [1] of 35 µM.
